# Source: PubChem (several laboratories)
# Most compounds without a hit are left out; they make up all but 1.8% or so of the library.
# HKDC1 inh – inhibitors of human hexokinase HKDC1; Q2TB90; recombinant HKDC1, G6PDH/diaphorase resazurin coupled fluorescence; inhibition, % at 20 µM; hit rate 0.16% among 340,000; AID 493160;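 active = inhibition above about 35% when tested at 20 µM, limit read from the data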;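 also: plate controls were DMSO wells with enzyme for no effect and DMSO wells lacking enzyme for full effect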
# Target sequence (Q2TB90 whole entry, looked up): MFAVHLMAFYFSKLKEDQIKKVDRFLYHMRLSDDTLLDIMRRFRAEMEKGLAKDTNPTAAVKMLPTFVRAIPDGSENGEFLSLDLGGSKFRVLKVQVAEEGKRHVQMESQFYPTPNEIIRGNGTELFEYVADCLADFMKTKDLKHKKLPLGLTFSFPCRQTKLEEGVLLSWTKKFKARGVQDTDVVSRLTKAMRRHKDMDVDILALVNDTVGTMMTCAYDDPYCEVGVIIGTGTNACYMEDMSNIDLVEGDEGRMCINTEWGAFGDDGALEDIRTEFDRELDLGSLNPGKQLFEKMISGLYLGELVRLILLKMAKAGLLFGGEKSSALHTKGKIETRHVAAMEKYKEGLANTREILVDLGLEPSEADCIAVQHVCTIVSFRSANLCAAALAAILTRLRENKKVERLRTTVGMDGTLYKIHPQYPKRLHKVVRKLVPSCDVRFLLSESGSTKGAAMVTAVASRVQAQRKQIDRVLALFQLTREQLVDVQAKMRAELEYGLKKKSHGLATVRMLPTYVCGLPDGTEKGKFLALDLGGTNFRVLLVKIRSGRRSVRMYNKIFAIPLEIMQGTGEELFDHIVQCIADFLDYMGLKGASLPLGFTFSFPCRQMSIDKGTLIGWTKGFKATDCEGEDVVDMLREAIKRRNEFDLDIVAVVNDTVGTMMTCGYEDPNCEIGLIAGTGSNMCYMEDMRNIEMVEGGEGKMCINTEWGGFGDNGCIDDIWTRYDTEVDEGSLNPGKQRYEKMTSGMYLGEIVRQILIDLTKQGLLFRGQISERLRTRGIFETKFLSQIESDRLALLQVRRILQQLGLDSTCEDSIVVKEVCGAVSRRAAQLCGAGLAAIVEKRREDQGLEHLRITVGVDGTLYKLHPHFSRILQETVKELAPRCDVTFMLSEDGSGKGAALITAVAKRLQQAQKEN
#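 Material – in-house recombinant HK5 (HKDC1) enzyme · Quantity – HKDC1 at 5 µg/mL · Buffer or medium – pH 8.0 Tris buffer with 10 mM MgCl2 · Reagent – glucose with 1 mM ATP · Dosing – single 20 µM dose · Times – reaction time 90 min, room temperature, protected from light · Technique – resorufin fluorescence at 613 nm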
# A1 inh – inhibitors of the anti-apoptotic protein A1, read as caspase activation; MEF A1-2A-BIM cells, Caspase-Glo 3/7 luminescence, 3 h; percent of clofoctol response, vehicle zero; caspase activation, % (concentration not given with the values); hit rate 0.066% among 330,000; AID 2462;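 active = over half of replicate activation scores above 10%, or exactly half above 10 with the replicate mean above 10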
# ATG4B inhibitor – ATG4B (human) cysteine protease inhibition; inhibition, % at 8.33 µM; ATG4B cleavage of LC3-PLA2, NBD-HPC fluorescence, 1 h; Q9Y4P1; hit rate 0.51% among 340,000; in the data active = inhibition above about 40%
# LANA-H2B inh – blocks KSHV LANA binding to histone H2A/H2B; hit rate 0.6% among 320,000; inhibition, % (concentration not given with the values); AID 2629; cell-free LANA-H2A/H2B peptide, fluorescence polarization; in the data active = inhibition mostly above about 10%, no sharp cut-off; inactive = mostly below about 6.7%
# AI-2 QS mod – modulators of Vibrio harveyi AI-2 quorum sensing system; Vibrio harveyi JMH597 AI-2 luminescence/OD600 ratio, 9 h; hits give low values; strain lacks LuxN and CqsS sensors; 0 = neutral-control median; activity change, % at 7.5 µM; hit rate 0.4% among 300,000; AID 2094; in the data active = activity change below about -75%, passing the limit was not always enough;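 also: luminescence divided by OD600 gain over 9 h not by final OD600 alone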
# HDAC3 inhib – blocks human histone deacetylase 3; O15379; recombinant HDAC3, fluorogenic peptide/trypsin coupled, fluorescence; inhibition, % at 8.3 µM; hit rate 0.15% among 320,000; AID 2718; in the data active = inhibition above about 26%, passing the limit was not always enough
# ATG4B confirm – ATG4B (human) inhibition, single-dose confirmed; shares compounds with ATG4B inhibitor; ATG4B protease fluorescent substrate cleavage assay; inhibition, % at 8.33 µM; hit rate 92% among 320; in the data active = inhibition above about 39%
# PLA2 counter – inhibits human PLA2, flagging false ATG4B inhibitors. shares compounds with ATG4B inhibitor. purified PLA2, NBD-C6-HPC fluorescence, 45 min. inhibition, % at 8.33 µM. hit rate 66% among 1,600. AID 588402; in the data active = inhibition above about 50%
# The depositor's hits bear a star; ? = inconclusive; nt = not tested or not shown.
SMILES,HKDC1 inh,A1 inh,ATG4B inhibitor,LANA-H2B inh,AI-2 QS mod,HDAC3 inhib,PLA2 counter,others
Cc1ccc(S(=O)(=O)Nc2ccc(-c3nnc(SCc4ccccc4Cl)o3)cc2)cc1,15.2,0.2,51.5*,-3.3,14.2,-0.3,45.5,
O=S(=O)(NCCCc1ccccc1)c1ccccc1,-3.6,0.4,8.4,1.4,?,3.1,nt,
CCN(CC)C(=O)CSc1nnc(COc2ccccc2)n1N,-6.0,0.6,7.0,3.9,17.0,-8.4,nt,
CC(=O)OC/C=C(\C)CCC=C(C)C,-0.2,0.6,-2.1,-2.5,nt,-2.4,nt,
Nc1c(C(=O)c2ccccc2)oc2ccccc12,-2.0,0.6,-3.0,-13.0,14.9,-2.0,nt,
CCOC(=O)c1ccc(NC(=S)NCc2ccc(F)cc2)cc1,-0.8,-0.2,44.1*,-6.7,17.1,6.0,55.8*,
Cn1nc(-c2ccccn2)nc2c(=O)n(C)c(=O)nc1-2,29.1,-0.9,79.3*,-2.7,-92.4*,nt,-12.3,ATG4B confirm=23.8
CCN1C(=O)N[C@@H](CCc2ccccc2)C(C(C)=O)=C1C,-4.4,0.0,1.9,6.2,10.2,-0.7,nt,
O=C(c1cccc(O)c1)N1CCN(C(=O)C2CC2)CC1,-2.8,0.3,0.0,-2.5,nt,2.7,nt,
Cc1ccc(NC(=O)C2SC(=Nc3ccccc3)C(C(=O)Nc3ccc(Cl)cc3)=C2N)cc1 (stereo not given),7.2,nt,-4.6,nt,nt,nt,nt,
CCNC(=O)COC(=O)c1cc(-c2ccccc2)nn1-c1ccccc1,-3.7,2.3,-12.6,1.7,8.2,-3.5,nt,
CN(C)C(CNC(=O)c1ccc(NC(=O)CC#N)cc1)c1ccccc1 (stereo not given),14.4,0.6,46.8*,-1.5,25.2,7.4,55.8*,
Oc1ccc2ccccc2c1/C=N/Nc1nnc(-c2ncc[nH]2)c2ccccc12,-17.1,-0.3,48.0*,-2.9,24.0,-3.7,39.5,ATG4B confirm=49.1*
Oc1ccccc1-c1cc(-c2ccccc2)n[nH]1,-2.0,-8.0,-2.8,2.1,nt,-1.1,nt,
COc1ccccc1OCc1ccc(C(=O)n2nc(C)c(Cl)c2C)o1,-6.3,-0.7,75.1*,-4.1,7.0,3.0,77.2*,
O=c1c2cc3c(cc2[nH]c(=S)n1C1CCN(Cc2ccccc2)CC1)OCO3,-2.3,1.7,58.9*,-0.4,21.1,-2.5,62.1*,
Cc1cc(N/N=C/c2ccc(Cl)cc2Cl)nc(NCc2ccccc2)n1,14.6,-1.3,85.5*,-5.5,26.6,13.9,87.5*,
Fc1cccc(Cl)c1CNc1ccc(N2CCCC2)cc1,8.5,-0.1,58.8*,-0.2,21.9,-0.6,58.0*,
Fc1ccc(CN2C3=NCCN3c3ccccc32)cc1,0.3,-0.1,8.5,-1.5,16.7,-11.9,nt,
CNCCCCOc1ccccc1Cc1ccccc1,nt,0.3,nt,2.3,-4.1,1.5,nt,
CC(C)[C@H](NS(=O)(=O)c1ccccc1)C(=O)OCC(=O)Nc1ccccc1Sc1ccccc1,7.7,1.0,94.5*,0.5,8.8,9.5,92.5*,
Cc1nnc(N2CCCC(C(=O)NCc3cccc(F)c3)C2)c2nn(-c3ccccc3)c(C)c12 (stereo not given),20.3,1.7,50.2*,0.9,18.0,-10.4,36.9,
O=C(O)CC(C(=O)O)C(c1ccccc1)c1ccccc1 (stereo not given),-6.2,nt,0.1,nt,nt,nt,nt,
COc1ccc(Cc2nnc(NC(=O)c3cccc([N+](=O)[O-])c3)s2)cc1,-5.5,-0.9,50.9*,2.2,29.8,-5.9,4.5,
O=c1n(Cc2ccccc2Cl)nc2n1-c1ccccc1SC2,-2.9,-0.1,52.4*,7.1,14.1,1.9,54.3*,
SMILES,HKDC1 inh,A1 inh,ATG4B inhibitor,LANA-H2B inh,AI-2 QS mod,HDAC3 inhib,PLA2 counter,others
N#C/C(=C\c1ccc(OCC(N)=O)cc1)c1ccccc1,9.8,0.5,45.1*,-3.5,31.5,11.6,52.7*,
O=C(NC1CCCCC1)c1ccc(-c2ccccc2F)o1,0.6,-2.5,0.5,3.3,nt,3.1,nt,
C/C(=N\N=C(N)N)c1cccc([N+](=O)[O-])c1,-3.5,0.2,3.6,-1.0,18.6,-3.9,nt,
O=C1Nc2ccccc2S/C1=C/NCc1ccccc1Cl,-8.3,-0.8,55.4*,4.9,13.1,-1.5,61.0*,
CC(C)C[C@@H](CNCC(=O)[C@H](Cc1ccccc1)NC(=O)c1[nH]cnc1C(=O)N[C@@H](C)CN)NC(=O)c1nc[nH]c1C(=O)N[C@@H](C)C(=O)O,3.8,nt,nt,nt,nt,nt,nt,
N#C/C(=C\c1ccccc1[N+](=O)[O-])c1nc(C2CC2)cs1,10.7,0.2,48.4*,0.1,13.2,0.6,62.7*,
CC(=O)N1c2c(cc(Br)cc2S(=O)(=O)N2CCN(c3ccccc3F)CC2)CC1C (stereo not given),3.6,-0.3,55.4*,1.9,22.8,2.5,67.5*,
CC1(C)NC(=O)N(CC(=O)OCC(=O)N2CCN(S(=O)(=O)c3ccccc3)CC2)C1=O,-0.2,nt,4.3,nt,nt,nt,nt,
O=C(Nc1ccc(-c2nnc3n2CCCCC3)cc1)c1cc2ccccc2o1,-4.8,0.2,-10.1,-9.3,5.9,0.9,nt,
COc1ccc(NC(=O)CCN(c2ccc(OC)cc2)S(=O)(=O)c2ccc(C)c(C)c2)cc1,3.1,nt,-10.9,nt,nt,nt,nt,
c1ccc(CCc2nn3c(Cn4nnc5ccccc54)nnc3s2)cc1,-6.4,0.7,-5.9,0.6,30.5,-0.4,nt,
O=C1NC(=O)/C(=C\c2ccccc2Oc2ccc(F)c(F)c2)S1,12.2,1.4,56.8*,-5.0,11.7,-2.5,48.5,
Cc1ccc(C(=O)Nc2ncc(Cc3ccccc3)s2)o1,5.0,-8.0,42.9*,-3.3,-26.8,7.6,64.0*,
Cc1ccccc1-c1cc(-c2ccccc2O)n[nH]1,0.5,0.0,57.7*,-1.5,25.8,13.4,64.8*,
CC(C)c1ccc(NC2CCCN(C(=O)c3cc(C(C)C)[nH]n3)C2)cc1 (stereo not given),6.9,nt,43.4*,nt,47.5,nt,46.2,ATG4B confirm=74.2*
